From PubChem
rCAG RNA binder – binds r(CAG) RNA repeats; inhibition, % at 3 µM; r(CAG) RNA repeat, TO-PRO-1 dye displacement fluorescence; actives 1.3% (n = 370,000);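 active = inhibition above the plate cutoff, the mean of all test compounds on that plate plus 3 SD, cut at about 35% in these data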;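 also: 0% = DMSO alone and 100% = 100 µM mitoxantrone as full dye displacement; higher means more dye released from RNA so lower well fluorescence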
Scp-1 inhibitor – Scp-1 (human) phosphatase inhibition | Q9GZU7 | inhibition, % at 20 µM | actives 0.88% (n = 340,000) | Recombinant Scp1, phosphopeptide, malachite green phosphate absorbance;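 active = inhibition above about 50% at 20 µM, limit read from the data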;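 also: plate controls were DMSO wells with enzyme for no effect and wells lacking enzyme for full effect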
Target sequence (Q9GZU7 76-261 limits assumed): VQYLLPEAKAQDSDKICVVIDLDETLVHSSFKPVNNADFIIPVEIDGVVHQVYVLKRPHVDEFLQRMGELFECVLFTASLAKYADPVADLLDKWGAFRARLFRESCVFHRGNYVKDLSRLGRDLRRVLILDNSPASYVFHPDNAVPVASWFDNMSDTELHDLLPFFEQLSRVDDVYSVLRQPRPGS
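Test system – truncated SCP-1 phosphatase (76-261aa) · Reagent – Phosphorylated 17-residue peptide substrate · Incubation – 45 min room-temperature reaction, 5 min colour, 30 min stabiliser · Detection – colorimetric phosphate reagent with accelerator and stabiliser, absorbance at 630 nm · Measure – % inhibition at 20 µM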
NadD inh – NadD (S. aureus) enzyme inhibition. purified NadD enzyme, colorimetric absorbance read-out. inhibition, % at 20 µM. actives 0.78% (n = 360,000); in the data active = inhibition above about 26%
STEP inh – blocks human striatal-enriched tyrosine phosphatase. AID 588621. recombinant STEP, OMFP fluorogenic substrate, fluorescence. P54829. inhibition, % at 20 µM. actives 0.25% (n = 360,000);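 active = inhibition at 20 µM, scaled per plate between control wells, above about 37%, limit read from the data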;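 also: 0% = DMSO with enzyme and substrate and 100% = substrate only without enzyme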
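material = STEP tyrosine phosphatase | reagent = fluorogenic phosphatase substrate OMFP at 25 µM final | doses = single compound dose of 20 µM, 1% DMSO final | schedule = 20 min reaction, room temperature, in the dark | measured by = fluorescence, 480/540 nm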
LMPTP inh – LMPTP (human) inhibition; P24666; recombinant LMPTP-A, OMFP fluorogenic substrate, fluorescence intensity; inhibition, % at 20 µM; actives 0.22% (n = 360,000); AID 651560;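 active = compounds that cut the enzyme signal by at least half of the control window in the single-dose screen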;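 also: plate controls were DMSO wells with enzyme plus substrate for no effect and substrate without enzyme for full effect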
Target sequence (P24666 whole entry, looked up): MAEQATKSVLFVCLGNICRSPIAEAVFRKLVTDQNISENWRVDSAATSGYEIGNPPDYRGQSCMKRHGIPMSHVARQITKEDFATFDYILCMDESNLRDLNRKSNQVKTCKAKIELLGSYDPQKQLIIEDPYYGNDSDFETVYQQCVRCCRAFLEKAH
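test system = LMPTP-A | amount = 0.625 nM LMPTP-A final | reagent = fluorogenic phosphatase substrate OMFP at 400 µM final | incubation = 50 min at room temperature | benchmarks = no-enzyme low control, uninhibited high control | medium = Bis-Tris pH 6.0, DTT, detergent | signal = fluorescence intensity of OMFP turnover product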
rCAG bind conf – r(CAG) RNA repeat binding, confirmation; TO-PRO-1 dye displacement fluorescence; inhibition, % at 3 µM; shares compounds with rCAG RNA binder; actives 70% (n = 4,300);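 active = inhibition above a per-plate cutoff, the mean inhibition of sample wells plus 3 SD, cut at about 35% in these data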;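 also: loss of TO-PRO-1 fluorescence as compound displaces dye from 1x1 AA loop RNA; 0% = DMSO only wells and 100% = 100 µM mitoxantrone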
dCAG dye counter – DNA CAG dye complex inhibition counter-screen | shares compounds with rCAG RNA binder | d(CAG) DNA oligo TO-PRO-1 dye displacement, fluorescence | actives 94% (n = 4,300) | inhibition, % at 3 µM;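 active = inhibition above its plate's cutoff, the mean test-well inhibition plus 3 SD, cut at about 4.8% in these data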;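 also: 0% = DNA dye mix with DMSO and 100% = 100 µM mitoxantrone; hits displace the dye from DNA and so lower well fluorescence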
DNA CAG DR – disrupts DNA CAG TO-PRO-1 complex in dose response; shares compounds with rCAG RNA binder; DNA CAG/GTC duplex TO-PRO-1 dye displacement fluorescence; IC50, µM; actives 20% (n = 250); in the data active = IC50 below about 10 µM
* hit, by the source's call; i = inactive; / = no result shown. Sampled rows, rich in hits. Any-hit rate of the full collection: about 2.6%.

SMILES	rCAG RNA binder	Scp-1 inhibitor	NadD inh	STEP inh	LMPTP inh	rCAG bind conf	dCAG dye counter	others
Fc1ccc(-c2nc3c(Cl)cc(C(F)(F)F)cn3c2Cc2ccsc2)cc1	27.5	/	8.8	/	-1.6	/	/
CC(C)CNC(=O)C1CSCCS(=O)(=O)N1Cc1ccccc1 (centres undefined)	-1.3	/	/	/	/	/	/
COc1cccc(N(C)C(=O)[C@@H](C2CC2)[C@@H](O)c2ccc(C(C)=O)cc2)c1	6.7	/	/	/	/	/	/
O=[N+]([O-])c1cc(Br)cc(C=Nc2ccc3c(c2)OCO3)c1O	57.8*	0.2	18.1	2.0	4.2	40.5*	16.6*
Cc1ccccc1CC(=O)N1CCC(n2nnc3ncccc32)CC1	2.4	/	/	/	/	/	/
CCNC(=O)N(C)[C@H]1C[C@H]2c3[nH]c4c(-c5ccc6c(c5)OCO6)cccc4c3CCN2C(=O)[C@H]1[C@H](C)O	6.0	/	/	/	/	/	/
O=C1/C(=C\c2ccc(O)c(O)c2)C(c2ccccc2)=NN1c1ccccc1	73.6*	10.2	18.1	2.5	5.1	80.7*	43.8*
COc1ccc(-c2nn(-c3ccccc3)cc2C(=O)Nc2cccc(C(=O)O)c2)cc1[N+](=O)[O-]	70.5*	-9.4	10.4	-1.0	-0.3	61.0*	24.1*
CCCCNC(=O)C1CCCN1C(=O)Nc1cc(Cl)cc(Cl)c1 (centres undefined)	3.4	/	/	/	/	/	/
Cc1csc(NC(=O)COCC(=O)O)c1-c1nc2ccccc2s1	55.5*	32.9	1.4	7.5	0.9	43.2*	9.7*
COc1ccc(-c2nnc(SCC(=O)Nc3ccc(S(=O)(=O)Nc4nccs4)cc3)n2-c2ccc(OC)cc2)cc1	64.2*	/	/	/	/	57.9*	27.8*
CCn1c(SCC(=O)Nc2ccc3c(c2)OCO3)nnc1C1CC1	0.6	1.4	-2.8	1.0	-1.7	/	/
COc1ccc(NC(=O)c2cccc(N3C(=O)c4cccc([N+](=O)[O-])c4C3=O)c2)cc1	1.6	-15.4	2.8	-1.0	0.7	/	/
CC(Nc1nc(-c2cccnc2)nc2ccccc12)c1ccccc1 (centres undefined)	4.7	/	-0.6	2.8	21.1	/	/
CC(CCc1ccccc1)NC(=O)COC(=O)c1cc(NS(=O)(=O)c2ccc(Cl)c([N+](=O)[O-])c2)ccc1O (centres undefined)	46.4*	-14.7	11.4	0.3	4.0	43.4*	12.3*
O=C(O)COc1ccccc1/C=N/NC(=O)c1cc(-c2ccc(F)cc2)nc2ccccc12	54.8*	10.3	7.4	-4.8	0.6	42.9*	11.8*
COc1cc(/C=C2\SC(=Nc3ccc(N4CCOCC4)cc3)N(C)C2=O)ccc1OC(C)C(=O)O (centres undefined)	41.3*	-9.1	13.6	3.1	0.5	52.3*	17.0*
N#CC(=C=[N-])C1=C(C#N)C(c2ccccc2F)C([n+]2ccccc2)C(O)(C2CC2)N1 (centres undefined)	3.0	-8.7	7.8	-1.5	-0.5	/	/
O=C(Cn1cc(COc2ccc(Cl)c(Cl)c2)nn1)NS(=O)(=O)c1ccccc1OC(F)(F)F	61.7*	/	-3.7	2.4	-1.7	47.5*	15.8*
O=C(CSc1nnc(-c2cccnc2)n1-c1ccc(Cl)cc1)Nc1ccc(S(=O)(=O)Nc2nccs2)cc1	58.8*	/	/	/	/	63.5*	22.2*
COC(=O)c1cc(-c2ccc(OC)c(OC)c2)c(=O)n2c1CCC2	6.3	/	/	/	/	/	/
O=C(O)c1ccc(NC(=O)c2cn(-c3ccccc3)nc2-c2ccc(Br)cc2)cc1	81.6*	-13.3	10.3	1.7	10.4	68.5*	28.4*
COc1ccc(C(=O)CSc2nnc(-c3ccco3)c(-c3ccco3)n2)cc1	51.4*	87.0*	21.2	4.9	33.2	49.5*	22.3*
Cc1ccc(CN2CCCCC(NC(=O)c3c(F)cccc3F)C2=O)cc1 (centres undefined)	1.9	/	/	/	/	/	/
O=C(O)c1ccc(N2C(=O)CC(SC(=NCc3ccc4c(c3)OCO4)Nc3ccc(F)cc3)C2=O)cc1 (centres undefined)	77.4*	-7.2	19.5	-2.4	3.7	72.8*	33.4*	DNA CAG DR=>29.9
